Experimental data: publication PMC10107787 (Chemistry (Weinheim an Der Bergstrasse, Germany), 2022)

How the values were obtained:
[1] = Amide temperature coefficients by variable temperature 1H NMR; format: physicochemical
Summary of the method: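 Variable-temperature ¹H NMR at 500 MHz with a cryoprobe, using 16 scans and a 0.7 s relaxation delay. DMSO‑d₆ series ran from 25 to 65 or 20 to 60 °C; the CDCl₃ series ran from 10 to 50 °C; both used 10 °C steps. Each NH coefficient was calculated as (δ_high−δ_low)/(T_high−T_low), in ppb/K.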

[2] = LogD7.4, miniaturized shake-flask procedure; format: physicochemical; details: pH 7.4
Summary of the method: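 Measured in three repeats, and the reported logD is their mean.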

[3] = Permeability across Caco-2 cell monolayers; format: in vitro ADME; details: human, Caco-2, ER (efflux ratio, Papp BA/Papp AB), Caco-2 cell monolayers, no inhibitors
Summary of the method: (§1)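 Apical‑to‑basolateral and basolateral‑to‑apical Papp were measured across Caco‑2 monolayers. Efflux ratio is Papp BA/Papp AB. A parallel set was run with a cocktail of three inhibitors aimed at the three major efflux transporters. Papp AB is the mean±std of three repeats.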

Caco‐2 cell monolayers = experiment: Permeability across Caco-2 cell monolayers; format: in vitro ADME
Summary of the method: as §1

C=C[C@@H]1C[C@]1(NC(=O)[C@@H]1C[C@@H](Oc2ncc(OC)c3ccc(Cl)cc23)CN1C(=O)[C@@H](NC(=O)OC(C)(C)C)C(C)(C)C)C(=O)NS(=O)(=O)C1CC1 [Asunaprevir]
Temperature coefficient, CDCl3 ([1]; asunaprevir proton 1’’’‐NH): −4.3 ppb/K
Temperature coefficient, DMSO‐d6 ([1]; asunaprevir proton 1’’’‐NH): −2.8 ppb/K
Temperature coefficient, CDCl3 ([1]; asunaprevir proton 1’’’’‐NH): −4.3 ppb/K
Temperature coefficient, DMSO‐d6 ([1]; asunaprevir proton 1’’’’‐NH): −3.5 ppb/K
Temperature coefficient, CDCl3 ([1]; asunaprevir proton 2’‐NH): −0.3 ppb/K
Temperature coefficient, DMSO‐d6 ([1]; asunaprevir proton 2’‐NH): 1.5 ppb/K
logD [2]: 3.1
efflux ratio [3]: 270

COC(=O)N[C@H](C(=O)N[C@@H](Cc1ccccc1)[C@@H](O)CN(Cc1ccc(-c2ccccn2)cc1)NC(=O)[C@@H](NC(=O)OC)C(C)(C)C)C(C)(C)C [Atazanavir]
Temperature coefficient, CDCl3 ([1]; atazanavir proton 4‐NH): −2.0 ppb/K
Temperature coefficient, DMSO‐d6 ([1]; atazanavir proton 4‐NH): −9.8 ppb/K
Temperature coefficient, DMSO‐d6 ([1]; atazanavir proton 7‐NH): −4.3 ppb/K
Temperature coefficient, DMSO‐d6 ([1]; atazanavir proton 12‐NH): −3.5 ppb/K
Temperature coefficient, CDCl3 ([1]; atazanavir proton 15‐NH): −1.0 ppb/K
Temperature coefficient, DMSO‐d6 ([1]; atazanavir proton 15‐NH): −6.5 ppb/K
efflux ratio [3]: 40

COC(=O)N[C@H](C(=O)N1CCC[C@H]1c1nc(-c2ccc(-c3ccc(-c4c[nH]c([C@@H]5CCCN5C(=O)[C@@H](NC(=O)OC)C(C)C)n4)cc3)cc2)c[nH]1)C(C)C [Daclatasvir]
Temperature coefficient, CDCl3 ([1]; daclatasvir proton 2’’’‐NH): −3.3 ppb/K
Temperature coefficient, DMSO‐d6 ([1]; daclatasvir proton 2’’’‐NH): −3.8 ppb/K
logD [2]: 3.9
efflux ratio [3]: 38

COc1ccc2c(O[C@@H]3C[C@H]4C(=O)N[C@]5(C(=O)NS(=O)(=O)C6CC6)C[C@H]5/C=C\CCCCN(C)C(=O)[C@@H]4C3)cc(-c3nc(C(C)C)cs3)nc2c1C [Simeprevir]
Temperature coefficient, CDCl3 ([1]; simeprevir proton 1’’’‐NH): −8.8 ppb/K
Temperature coefficient, DMSO‐d6 ([1]; simeprevir proton 1’’’‐NH): −2.5 ppb/K
Temperature coefficient, CDCl3 ([1]; simeprevir proton 13‐NH): −1.3 ppb/K
Temperature coefficient, DMSO‐d6 ([1]; simeprevir proton 13‐NH): −1.0 ppb/K
logD [2]: 3.7
ER+Inhibitors (Caco‐2 cell monolayers; Caco-2, in the presence of the efflux inhibitor cocktail): highest efflux ratio
ER (efflux ratio, Papp BA/Papp AB) (Caco‐2 cell monolayers; Caco-2 cell monolayers, no inhibitors): largest
efflux ratio [3]: 330
